In ChEMBL document CHEMBL1143988, “11-(pyridinylphenyl)steroids--a new class of mixed-profile progesterone agonists/antagonists” (Bioorg Med Chem, 2008):

Assays:
Format in all cases: functional, cell-based
Progesterone receptor [1] = molecular target: T1, Progesterone receptor (Homo sapiens, UniProt P06401); experiment: Antagonist activity at human PRB expressed in CHO cells assessed as inhibition of Org 2058 induced-transactivation
T1 sequence (P06401 whole entry): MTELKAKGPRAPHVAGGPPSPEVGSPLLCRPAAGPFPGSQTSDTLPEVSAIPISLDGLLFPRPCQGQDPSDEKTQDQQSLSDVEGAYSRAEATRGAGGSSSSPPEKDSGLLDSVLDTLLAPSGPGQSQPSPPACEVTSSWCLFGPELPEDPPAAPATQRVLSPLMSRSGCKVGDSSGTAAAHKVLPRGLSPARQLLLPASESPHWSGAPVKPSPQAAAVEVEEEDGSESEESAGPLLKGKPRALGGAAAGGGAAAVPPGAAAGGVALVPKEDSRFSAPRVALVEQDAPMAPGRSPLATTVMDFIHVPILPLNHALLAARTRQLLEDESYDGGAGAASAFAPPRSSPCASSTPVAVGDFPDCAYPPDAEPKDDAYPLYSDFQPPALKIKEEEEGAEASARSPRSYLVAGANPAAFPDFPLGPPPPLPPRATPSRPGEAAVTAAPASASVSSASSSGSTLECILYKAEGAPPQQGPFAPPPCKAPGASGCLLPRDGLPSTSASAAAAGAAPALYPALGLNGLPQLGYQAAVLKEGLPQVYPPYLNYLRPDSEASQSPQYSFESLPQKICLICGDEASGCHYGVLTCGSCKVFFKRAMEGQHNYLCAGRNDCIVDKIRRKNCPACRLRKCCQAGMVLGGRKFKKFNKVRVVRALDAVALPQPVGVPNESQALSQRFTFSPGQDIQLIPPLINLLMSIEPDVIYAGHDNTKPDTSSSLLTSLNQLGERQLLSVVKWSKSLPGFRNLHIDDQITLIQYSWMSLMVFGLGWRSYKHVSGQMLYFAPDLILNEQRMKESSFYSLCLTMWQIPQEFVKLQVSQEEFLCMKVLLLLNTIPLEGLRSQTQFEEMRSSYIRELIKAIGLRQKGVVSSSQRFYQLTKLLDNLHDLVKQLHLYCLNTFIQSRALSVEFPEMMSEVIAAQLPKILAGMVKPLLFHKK
Outline: (§1)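 PR-B-mediated luciferase transactivation antagonist mode, run in the same setting as the agonist assay, with 0.1 nM Org 2058 as inducer; IC50 taken from inhibition of luciferase induction. Efficacy given relative to the antagonist Org 31710, whose effect is set to 100%.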

[2] = molecular target: T2, Progesterone receptor (Homo sapiens) (UniProt P06401); experiment: Agonist activity at human PRB expressed in CHO cells relative to Org 2058
T2 sequence (whole entry): T1 sequence (P06401 whole entry)

[3] = molecular target: T2, Progesterone receptor (Homo sapiens); experiment: (§2) Antagonist activity at human PRB expressed in CHO cells assessed as inhibition of Org 2058 induced-transactivation relative to Org 31710; outline: as §1
Progesterone receptor [4] = molecular target: T1, Progesterone receptor; experiment: Agonist activity at human PRB expressed in CHO cells
Progesterone receptor [5] = molecular target: T1, Progesterone receptor; experiment: as §2; outline: as §1

SMILES: C=C[C@@H]1C[C@H]2[C@@H]3CCC4=CC(=O)CCC4=C3[C@@H](c3ccc(-c4ccc(OC)nc4)cc3)C[C@]2(C)[C@H]1C(=O)C1CC1
- IC50 (Progesterone receptor [1]): 0.98 nM
- Efficacy [2]: 41%
- Efficacy [3]: 45%

SMILES: C[C@]12C[C@H](c3ccc(-c4cccnc4)cc3)C3=C4CCC(=O)C=C4CC[C@H]3[C@@H]1CCC21CCCC1=O (stereo partly drawn)
- IC50 (Progesterone receptor [1]): 0.33 nM
- Efficacy [2]: 17%
- Efficacy [3]: 71%
- EC50 (Progesterone receptor [4]): 0.29 nM

SMILES: C=C[C@@H]1C[C@H]2[C@@H]3CCC4=CC(=O)CCC4=C3[C@@H](c3ccc(-c4cccnc4)cc3)C[C@]2(C)[C@H]1C(=O)C1CC1
- IC50 (Progesterone receptor [1]): 0.61 nM
- Efficacy [2]: 47%
- Efficacy [3]: 38%

SMILES: COc1ccc(-c2ccc([C@H]3C[C@@]4(C)[C@@H](C[C@@H](C)[C@@H]4C(=O)C4CC4)[C@@H]4CCC5=CC(=O)CCC5=C43)cc2)cn1
- IC50 (Progesterone receptor [1]): 0.63 nM
- Efficacy [2]: 42%
- Efficacy [3]: 59%

SMILES: C[C@@H]1C[C@H]2[C@@H]3CCC4=CC(=O)CCC4=C3[C@@H](c3ccc(-c4ccncc4)cc3)C[C@]2(C)[C@H]1C(=O)C1CC1
- IC50 (Progesterone receptor [1]): 2.5 nM
- Efficacy [2]: 56%
- Efficacy [3]: 27%

SMILES: CC[C@@H]1C[C@H]2[C@@H]3CCC4=CC(=O)CCC4=C3[C@@H](c3ccc(-c4cccnc4)cc3)C[C@]2(C)[C@H]1C(=O)C1CC1
- IC50 (Progesterone receptor [1]): 0.6 nM
- Efficacy [2]: 34%
- Efficacy [3]: 53%

SMILES: C[C@@H]1C[C@H]2[C@@H]3CCC4=CC(=O)CCC4=C3[C@@H](c3ccc(-c4cnccn4)cc3)C[C@]2(C)[C@H]1C(=O)C1CC1
- IC50 (Progesterone receptor [1]): 1.3 nM
- Efficacy [2]: 54%
- Efficacy [3]: 35%

SMILES: C[C@@H]1C[C@H]2[C@@H]3CCC4=CC(=O)CCC4=C3[C@@H](c3ccc(-c4ncccn4)cc3)C[C@]2(C)[C@H]1C(=O)C1CC1
- IC50 (Progesterone receptor [1]): 3.25 nM
- Efficacy [2]: 52%
- Efficacy [3]: > 27%

SMILES: C[C@@H]1C[C@H]2[C@@H]3CCC4=CC(=O)CCC4=C3[C@@H](c3ccc(-c4cnc5ccccc5c4)cc3)C[C@]2(C)[C@H]1C(=O)C1CC1
- IC50 (Progesterone receptor [1]): 3.14 nM
- Efficacy [2]: 50%
- Efficacy [3]: 24%

SMILES: COC[C@]1(OC)CC[C@H]2[C@@H]3CCC4=CC(=O)CCC4=C3[C@@H](c3ccc(/C=N/O)cc3)C[C@@]21C [ASOPRISNIL]
- IC50 (Progesterone receptor [1]): 0.2 nM
- Efficacy [3]: 97%
- EC50 (Progesterone receptor [4]): > 100 nM

SMILES: C[C@@H]1C[C@H]2[C@@H]3CCC4=CC(=O)CCC4=C3[C@@H](c3ccc(-c4ccc(Cl)nc4)cc3)C[C@]2(C)[C@H]1C(=O)C1CC1
- IC50 (Progesterone receptor [1]): 0.47 nM
- Efficacy [2]: 47%
- Efficacy [3]: 43%

SMILES: C[C@@H]1C[C@H]2[C@@H]3CCC4=CC(=O)CCC4=C3[C@@H](c3ccc(-c4ccc(F)nc4)cc3)C[C@]2(C)[C@H]1C(=O)C1CC1
- IC50 (Progesterone receptor [1]): 8.48 nM
- Efficacy [2]: 51%
- Efficacy [3]: 50%

SMILES: C[C@@H]1C[C@H]2[C@@H]3CCC4=CC(=O)CCC4=C3[C@@H](c3ccc(-c4cccnc4)cc3)C[C@]2(C)[C@H]1C(=O)C1CC1
- IC50 (Progesterone receptor [1]): 0.27 nM
- Efficacy [2]: 49%
- Efficacy [3]: 46%

SMILES: C[C@@H]1C[C@H]2[C@@H]3CCC4=CC(=O)CCC4=C3[C@@H](c3ccc(-c4ccnnc4)cc3)C[C@]2(C)[C@H]1C(=O)C1CC1
- IC50 (Progesterone receptor [1]): 3.64 nM
- Efficacy [2]: 51%
- Efficacy [3]: 37%
- EC50 (Progesterone receptor [4]): 0.36 nM

SMILES: C[C@]12C[C@H](c3ccc(-c4cccnc4)cc3)C3=C4CCC(=O)C=C4CC[C@H]3[C@@H]1CC[C@@H]2C(=O)C1CC1
- IC50 (Progesterone receptor [1]): 0.75 nM
- Efficacy [2]: 36%
- Efficacy [3]: 66%

SMILES: CN(C)c1ccc([C@H]2C[C@@]3(C)[C@@H](CC[C@@]34CCCC4=O)[C@@H]3CCC4=CC(=O)CCC4=C32)cc1
- IC50 (Progesterone receptor [5]): 0.2 nM

SMILES: C=C1CCO[C@]12CC[C@H]1[C@@H]3CCC4=CC(=O)CCC4[C@H]3[C@@H](c3ccc(N(C)C)cc3)C[C@@]12C (stereo partly drawn)
- IC50 (Progesterone receptor [5]): 0.2 nM

SMILES: C[C@]12C[C@H](c3ccc(-c4cccnc4)cc3)C3=C4CCC(=O)C=C4CC[C@H]3[C@@H]1CC[C@]2(C)C(=O)C1CC1
- IC50 (Progesterone receptor [1]): 0.13 nM
- Efficacy [2]: 38%
- Efficacy [3]: 58%

SMILES: C[C@@H]1C[C@H]2[C@@H]3CCC4=CC(=O)CCC4=C3[C@@H](c3ccc(-c4ccccn4)cc3)C[C@]2(C)[C@H]1C(=O)C1CC1
- IC50 (Progesterone receptor [1]): 14.8 nM
- Efficacy [2]: 49%
- Efficacy [3]: 33%

SMILES: COc1ccc(-c2ccc([C@H]3C[C@]4(C)[C@@H](C(=O)C5CC5)CC[C@H]4[C@@H]4CCC5=CC(=O)CCC5=C43)cc2)cn1
- IC50 (Progesterone receptor [1]): 0.43 nM
- Efficacy [2]: 28%
- Efficacy [3]: 57%

SMILES: CC[C@@H]1C[C@H]2[C@@H]3CCC4=CC(=O)CCC4=C3[C@@H](c3ccc(-c4ccc(OC)nc4)cc3)C[C@]2(C)[C@H]1C(=O)C1CC1
- IC50 (Progesterone receptor [1]): 7.89 nM
- Efficacy [2]: 42%
- Efficacy [3]: 52%

SMILES: CC(=O)O[C@]1(C(C)=O)CC[C@H]2[C@@H]3CCC4=CC(=O)CCC4=C3[C@@H](c3ccc(N(C)C)cc3)C[C@@]21C [ULIPRISTAL ACETATE]
- IC50 (Progesterone receptor [1]): 0.2 nM
- Efficacy [3]: 100%
- EC50 (Progesterone receptor [4]): > 100 nM

SMILES: COc1ccc(-c2ccc([C@H]3C[C@@]4(C)[C@@H](CCC45CCCC5=O)[C@@H]4CCC5=CC(=O)CCC5=C43)cc2)cn1 (stereo partly drawn)
- IC50 (Progesterone receptor [1]): 0.55 nM
- Efficacy [2]: 20%
- Efficacy [3]: 62%
- EC50 (Progesterone receptor [4]): 0.15 nM
